Among the data in ChEMBL document CHEMBL1142610, “Phenanthroquinolizidine alkaloids from the roots of Boehmeria pannosa potently inhibit hypoxia-inducible factor-1 in AGS human gastric cancer cells” (J Nat Prod, 2006) are Activity and IC50 values, retold here.

Test [1] has as its target Hypoxia-inducible factor 1-alpha (Homo sapiens) (UniProt Q16665). The experiment in a line: Inhibition of hypoxia-induced HIF1alpha protein accumulation in human AGS cells after 12 hrs by Western blot. The format is cell-based. Summed up:
(§1)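 AGS cells plated at 1.5 × 10^5 cells/cm2 and left overnight at 37 °C. Pretreated 1 h with graded concentrations, then 12 h hypoxia (1% O2, 94% N2, 5% CO2, 37 °C). Total lysates (50 µg) run on 6% SDS-PAGE. Blotted with monoclonal anti-HIF-1α or anti-HIF-1β, ECL detection. TOPO I served as loading control. At least three experiments.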

In test [2] the target is T1, Hypoxia inducible factors; HIF-1-alpha, HIF-2-alpha (Homo sapiens, UniProt Q16665+Q99814). The experiment in a line: Inhibition of hypoxia-induced HIF1 activation in human AGS cells after 16 hrs by pGL3-HRE-luciferase reporter gene assay. The format is cell-based. The method, boiled down:
(§2)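 AGS cells transiently cotransfected with pGL3-HRE-Luc (six HRE copies from human VEGF gene) plus pRL-CMV, plated 4 × 10^4 cells/well, grown 48 h. Then treated with graded concentrations and held 16 h in hypoxia (1% O2, 94% N2, 5% CO2). Dual-luciferase read-out, firefly normalized to renilla. 17-DMAG positive control. At least three independent experiments.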
For orientation: A reporter such as luciferase makes a cellular process visible.

For test [3], the target named is Aryl hydrocarbon receptor nuclear translocator (Homo sapiens) (UniProt P27540). Description: Inhibition of hypoxia-induced HIF1beta protein accumulation in human AGS cells after 12 hrs by Western blot. The format is cell-based. Summed up: as §1
Sequence of Aryl hydrocarbon receptor nuclear translocator (Homo sapiens) (P27540 whole entry): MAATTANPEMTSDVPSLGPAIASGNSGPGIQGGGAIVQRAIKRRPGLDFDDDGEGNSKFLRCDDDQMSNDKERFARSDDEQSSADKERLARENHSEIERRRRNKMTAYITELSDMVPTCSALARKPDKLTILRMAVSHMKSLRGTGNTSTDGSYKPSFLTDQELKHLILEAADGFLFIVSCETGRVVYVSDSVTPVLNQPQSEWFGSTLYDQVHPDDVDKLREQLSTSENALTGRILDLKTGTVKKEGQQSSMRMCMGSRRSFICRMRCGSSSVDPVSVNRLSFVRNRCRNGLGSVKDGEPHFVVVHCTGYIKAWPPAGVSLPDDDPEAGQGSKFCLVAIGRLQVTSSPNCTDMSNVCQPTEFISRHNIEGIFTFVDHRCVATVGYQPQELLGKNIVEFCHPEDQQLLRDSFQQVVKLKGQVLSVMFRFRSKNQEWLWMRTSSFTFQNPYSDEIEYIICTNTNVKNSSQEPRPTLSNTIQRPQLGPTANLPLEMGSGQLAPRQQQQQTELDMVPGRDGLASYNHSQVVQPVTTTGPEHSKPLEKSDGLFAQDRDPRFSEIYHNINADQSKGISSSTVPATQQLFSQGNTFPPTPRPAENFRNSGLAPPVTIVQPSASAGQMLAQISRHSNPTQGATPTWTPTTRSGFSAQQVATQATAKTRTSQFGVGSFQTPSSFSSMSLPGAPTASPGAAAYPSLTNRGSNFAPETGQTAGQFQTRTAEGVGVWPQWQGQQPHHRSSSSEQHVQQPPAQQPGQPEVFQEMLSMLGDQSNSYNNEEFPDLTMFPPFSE
(In general: In western blotting, separated proteins are transferred to a membrane and probed.)

Test [4] deals with T1, Hypoxia inducible factors; HIF-1-alpha, HIF-2-alpha. Description: Inhibition of hypoxia-induced HIF1 activation in human AGS cells at 300 nM after 16 hrs by pGL3-HRE-luciferase reporter gene assay. The format is cell-based. The method, boiled down: as §2
Test [5] has the same target. Description: Inhibition of hypoxia-induced HIF1 activation in human AGS cells at 100 nM after 16 hrs by pGL3-HRE-luciferase reporter gene assay. The format is cell-based. The method, boiled down:
as §2

Test [6] has as its system AGS. Description: Inhibition of hypoxia-induced VEGF expression in human AGS cells after 16 hrs by RT-PCR analysis. The format is functional, cell-based. Summed up:
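AGS cells at 1.5 × 10^5 cells/cm2 pretreated 1 h with graded concentrations, then 16 h hypoxia (1% O2). Total RNA isolated and VEGF transcript detected by RT-PCR: 25 cycles (94 °C 30 s, 58 °C 30 s, 72 °C 1 min). Products run on 2% agarose with ethidium bromide staining. At least three experiments.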

Test [7] in a line: Inhibition of hypoxia-induced HIF1 activation. Summed up: as §2

Activity calls are given as the source filed them. No cut-off for these calls is given here.

Sequence of Hypoxia-inducible factor 1-alpha (Homo sapiens) (Q16665 whole entry, looked up): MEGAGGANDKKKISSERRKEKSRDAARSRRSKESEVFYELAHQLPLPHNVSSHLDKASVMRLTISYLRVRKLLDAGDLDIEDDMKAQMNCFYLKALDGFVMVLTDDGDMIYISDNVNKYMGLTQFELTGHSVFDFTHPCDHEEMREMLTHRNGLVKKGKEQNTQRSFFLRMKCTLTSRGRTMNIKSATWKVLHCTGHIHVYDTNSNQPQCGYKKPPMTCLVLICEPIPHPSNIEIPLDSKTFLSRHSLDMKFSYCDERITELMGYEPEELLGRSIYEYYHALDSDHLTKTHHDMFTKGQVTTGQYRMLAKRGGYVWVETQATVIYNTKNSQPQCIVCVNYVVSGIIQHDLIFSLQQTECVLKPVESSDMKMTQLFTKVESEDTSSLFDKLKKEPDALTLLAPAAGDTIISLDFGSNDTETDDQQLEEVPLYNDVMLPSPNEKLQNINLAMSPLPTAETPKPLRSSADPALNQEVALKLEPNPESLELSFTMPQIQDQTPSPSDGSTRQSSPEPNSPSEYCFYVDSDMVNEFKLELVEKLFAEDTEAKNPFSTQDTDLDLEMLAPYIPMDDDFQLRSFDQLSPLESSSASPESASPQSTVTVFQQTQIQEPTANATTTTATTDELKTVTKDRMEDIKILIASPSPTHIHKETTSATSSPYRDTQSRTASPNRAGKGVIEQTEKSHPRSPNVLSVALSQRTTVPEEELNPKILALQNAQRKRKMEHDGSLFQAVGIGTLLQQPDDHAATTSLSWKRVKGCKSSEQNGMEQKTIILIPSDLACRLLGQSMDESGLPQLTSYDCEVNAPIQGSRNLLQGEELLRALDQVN

In the case of `COc1ccc2c3c(c4cc(OC)c(OC)cc4c2c1)[C@@H](O)[C@H]1CCCCN1C3`, the Activity entry in test [1] was “Dose-dependent effect”. This compound also yielded an IC50 in test [2] of 48.1 nM. Besides, in test [3], the outcome was inactive. Also, in test [4], the result was Active.
As to `COc1ccc2c3c(c4cc(OC)c(OC)cc4c2c1)C[C@H]1CCCCN1C3` [CRYPTOPLEURINE], the Activity result in test [1] and in test [6] was “Dose-dependent effect” throughout. In addition, the result in test [5] was Active. In test [2], the IC50 was found to be 8.7 nM. For the same compound, in test [3], the outcome was inactive.
In test [7], `COc1ccc([C@@H](O)[C@@H](C)Oc2ccc([C@H]3O[C@H](c4ccc(O[C@H](C)[C@H](O)c5ccc6c(c5)OCO6)c(OC)c4)[C@H](C)[C@H]3C)cc2OC)cc1OC` [MANASSANTIN B] yielded an IC50 of 3 nM.

Broadly, the IC50 is the midpoint of a concentration-inhibition curve.
